Measured values taken from ChEMBL document CHEMBL5096236, “Development of Fluorinated Peptoid-Based Histone Deacetylase (HDAC) Inhibitors for Therapy-Resistant Acute Leukemia” (J Med Chem, 2022).
Activity calls are given as the source filed them. The rule behind the calls is not given here.

Key:
[1] = target: Histone deacetylase 1 (Homo sapiens, UniProt Q13547); assay: Inhibition of recombinant human C-terminal FLAG/His-tagged HDAC1 (1 to 482 residues) expressed in Sf9 insect cells using Z-Lys(Ac)-AMC as fluorogenic substrate incubated for 90 mins by microplate reader analysis
[2] = target: T1, Protein deacetylase HDAC6 (Homo sapiens, UniProt Q9UBN7); assay: Inhibition of recombinant human N-terminal GST-tagged HDAC6 (1 to 1215 residues) expressed in Sf9 insect cells using Z-Lys(Ac)-AMC as fluorogenic substrate incubated for 90 mins by microplate reader analysis
T1 sequence (Q9UBN7 whole entry): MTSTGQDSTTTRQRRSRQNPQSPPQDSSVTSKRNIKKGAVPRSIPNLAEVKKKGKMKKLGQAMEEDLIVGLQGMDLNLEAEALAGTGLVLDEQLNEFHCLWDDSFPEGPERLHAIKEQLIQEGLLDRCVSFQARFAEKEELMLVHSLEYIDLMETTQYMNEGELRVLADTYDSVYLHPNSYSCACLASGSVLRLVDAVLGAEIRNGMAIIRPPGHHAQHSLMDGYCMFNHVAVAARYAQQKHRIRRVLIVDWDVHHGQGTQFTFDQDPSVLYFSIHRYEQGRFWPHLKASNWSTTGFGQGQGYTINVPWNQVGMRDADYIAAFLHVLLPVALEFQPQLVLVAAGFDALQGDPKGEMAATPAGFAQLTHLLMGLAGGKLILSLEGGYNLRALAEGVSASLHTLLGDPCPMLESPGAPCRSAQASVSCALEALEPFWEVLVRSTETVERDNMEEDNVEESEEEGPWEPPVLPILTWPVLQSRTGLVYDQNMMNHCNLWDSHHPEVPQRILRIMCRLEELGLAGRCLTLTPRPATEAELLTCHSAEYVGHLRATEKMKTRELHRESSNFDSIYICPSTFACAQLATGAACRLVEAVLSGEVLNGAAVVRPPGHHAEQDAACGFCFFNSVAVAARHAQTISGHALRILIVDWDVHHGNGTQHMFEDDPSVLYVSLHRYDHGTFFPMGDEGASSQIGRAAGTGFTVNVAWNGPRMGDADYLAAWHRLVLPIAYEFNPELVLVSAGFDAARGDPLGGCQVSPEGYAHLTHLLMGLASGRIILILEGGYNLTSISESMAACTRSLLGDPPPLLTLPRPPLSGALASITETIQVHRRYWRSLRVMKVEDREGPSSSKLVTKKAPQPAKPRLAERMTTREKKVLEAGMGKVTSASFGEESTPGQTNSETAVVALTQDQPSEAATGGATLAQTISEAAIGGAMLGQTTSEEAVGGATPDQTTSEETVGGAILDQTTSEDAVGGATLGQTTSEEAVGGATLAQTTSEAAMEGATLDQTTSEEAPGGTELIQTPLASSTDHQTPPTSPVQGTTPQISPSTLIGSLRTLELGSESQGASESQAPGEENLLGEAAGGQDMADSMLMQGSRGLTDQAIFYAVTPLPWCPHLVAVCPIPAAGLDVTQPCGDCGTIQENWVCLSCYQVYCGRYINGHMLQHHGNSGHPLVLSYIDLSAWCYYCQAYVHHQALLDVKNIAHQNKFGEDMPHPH

[3] = tested on: HAL-01; assay: cells; assay type: functional, cell-based; conditions: Homo sapiens, HAL-01, 72 h
[4] = tested on: HL-60; assay: cells; assay type: functional, cell-based; conditions: Homo sapiens, HL-60, 72 h
[5] = tested on: Jurkat; assay: cells; assay type: functional, cell-based; conditions: Homo sapiens, 72 h
[6] = target: Histone deacetylase 2 (Homo sapiens, UniProt Q92769); assay: Inhibition of recombinant human C-terminal FLAG-tagged HDAC2 (1 to 488 residues) expressed in Sf9 insect cells using Z-Lys(Ac)-AMC as fluorogenic substrate incubated for 90 mins by microplate reader analysis
Method in brief: (§1)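 Compound incubated with ZMAL (Z-Lys(Ac)-AMC; 21.43 μM solution) and enzyme at 37 °C for 90 min. Trypsin (0.4 mg/mL) added, 30 min at 37 °C. […] Duplicates, ≥2 independent experiments. SI = IC50 (HDAC2 or 3)/IC50 (HDAC6).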

[7] = target: Histone deacetylase 3/Nuclear receptor corepressor 2 (HDAC3/NCoR2) (Homo sapiens, UniProt O15379); assay: Inhibition of C-terminal His-tagged recombinant human HDAC3 (1 to 428 residues)/N-terminal GST-tagged recombinant human NCoR2 (395 to 489 residues) co-expressed in Sf9 cells using Z-Lys(Ac)-AMC as fluorogenic substrate incubated for 90 mins by microplate reader analysis; method in brief: as §1
[8] = target: Histone deacetylase 4 (Homo sapiens, UniProt P56524); assay: Inhibition of recombinant human N-terminal GST-tagged/C-terminal His-tagged HDAC4 (627 to 1084 residues) expressed in baculovirus infected Sf9 insect cells using Boc-Lys (trifluoroacetyl)-AMC as substrate incubated for 90 mins by microplate reader analysis
Method in brief: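 HDAC4 enzyme in Tris-HCl pH 8.0 buffer with NaCl, KCl, MgCl₂ and 0.1 mg/mL BSA, max. 1% DMSO. Trypsin (1.0 mg/mL) added, 30 min. Three-parameter log(inhibitor) fit. Duplicates, ≥2 experiments, mean ± SD. SI = IC50 HDAC4/IC50 HDAC6.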

[9] = tested on: HL-60; assay: Induction of apoptosis in human HL-60 cells assessed as increase in total apoptotic cells at 1 to 5 uM incubated for 48 hrs by annexin V and propidium iodide staining based flow cytometry analysis; assay type: functional, cell-based; conditions: dose 1-5 µM
Method in brief: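 HL60 cells (RPMI 1640 GlutaMax, 10-20% FCS, 37°C, 5% CO₂) exposed to compound or control at 1 or 5 μM for 48 h, then stained with annexin V and propidium iodide and analysed by flow cytometry; n=3.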

[10] = target: T2, Histone deacetylase (Homo sapiens) (UniProt Q13547+O15379+Q9UBN7+Q92769+Q9UQL6+Q8WUI4+Q9BY41+Q96DB2+P56524+Q9UKV0+Q969S8); assay: Inhibition of HDAC in human HL-60 cells assessed as increase in alpha tubulin acetylation at 6 to 36 uM incubated for 24 hrs by immunoblot analysis; assay type: cell-based; conditions: dose 6-36 µM
[11] = tested on: MOLM-13; assay: Synergistic cytotoxicity against human MOLM-13 cells assessed as increase in synergy score at 0.1 to 2 uM incubated for 72 hrs in presence of […] inhibitor, decitabine by CellTiter-Glo luminescent assay; assay type: functional, cell-based; conditions: dose 0.1-2 µM
Method in brief: (§2)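 AML cells treated 72 h in an 8×8 dose matrix: compound 0.1–2 μM and decitabine 0.25–10 μM, logarithmically spaced. Viability by CellTiter-Glo luminescence. Synergy scored with the ZIP model in SynergyFinder.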

[12] = tested on: HL-60; assay: Synergistic cytotoxicity against human HL-60 cells assessed as increase in synergy score at 0.1 to 2 uM incubated for 72 hrs in presence of DNA methyltransferase inhibitor, decitabine by CellTiter-Glo luminescent assay; assay type: functional, cell-based; conditions: dose 0.1-2 µM; method in brief: as §2
[13] = target: T2, Histone deacetylase (Homo sapiens); assay: Inhibition of HDAC in human HL-60 cells assessed as increase in Ac-H3 levels incubated for 24 hrs by immunoblot analysis; assay type: cell-based; conditions: dose lower […], dose upper 296.0 nM, DDE = dose-dependent effect
[14] = target: T2, Histone deacetylase (Homo sapiens); assay: Inhibition of HDAC in human HL-60 cells assessed as increase in Ac-H3 levels at 0.15 uM incubated for 24 hrs in presence of DNA methyltransferase inhibitor, decitabine by immunoblot analysis; assay type: cell-based
Method in brief: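 HL60 cells treated for 24 h with compound alone or combined with decitabine at indicated concentrations. Acetylated H3 detected by immunoblotting.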

[15] = target: T2, Histone deacetylase (Homo sapiens); assay: Inhibition of HDAC in human HL-60 cells assessed as increase in alpha tubulin acetylation incubated for 24 hrs by immunoblot analysis; assay type: cell-based; conditions: dose lower […], dose upper 296.0 nM, DDE = dose-dependent effect

Chain of Histone deacetylase 2 (Q92769 whole entry, the tested form may be a part): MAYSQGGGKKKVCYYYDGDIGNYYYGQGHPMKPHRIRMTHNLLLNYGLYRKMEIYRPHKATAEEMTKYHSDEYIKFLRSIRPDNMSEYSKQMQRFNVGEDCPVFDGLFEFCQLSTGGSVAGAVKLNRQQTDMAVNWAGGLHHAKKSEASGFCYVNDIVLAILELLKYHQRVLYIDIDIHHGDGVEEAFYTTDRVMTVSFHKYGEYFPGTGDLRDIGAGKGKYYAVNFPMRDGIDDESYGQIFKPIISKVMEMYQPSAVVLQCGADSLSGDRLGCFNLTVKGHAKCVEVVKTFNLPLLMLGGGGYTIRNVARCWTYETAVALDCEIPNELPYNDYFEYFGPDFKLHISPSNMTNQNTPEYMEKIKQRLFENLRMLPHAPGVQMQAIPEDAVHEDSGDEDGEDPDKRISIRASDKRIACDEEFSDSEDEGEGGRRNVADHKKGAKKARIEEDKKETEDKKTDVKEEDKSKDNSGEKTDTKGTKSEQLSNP
Chain of Histone deacetylase 1 (Q13547 whole entry, the tested form may be a part): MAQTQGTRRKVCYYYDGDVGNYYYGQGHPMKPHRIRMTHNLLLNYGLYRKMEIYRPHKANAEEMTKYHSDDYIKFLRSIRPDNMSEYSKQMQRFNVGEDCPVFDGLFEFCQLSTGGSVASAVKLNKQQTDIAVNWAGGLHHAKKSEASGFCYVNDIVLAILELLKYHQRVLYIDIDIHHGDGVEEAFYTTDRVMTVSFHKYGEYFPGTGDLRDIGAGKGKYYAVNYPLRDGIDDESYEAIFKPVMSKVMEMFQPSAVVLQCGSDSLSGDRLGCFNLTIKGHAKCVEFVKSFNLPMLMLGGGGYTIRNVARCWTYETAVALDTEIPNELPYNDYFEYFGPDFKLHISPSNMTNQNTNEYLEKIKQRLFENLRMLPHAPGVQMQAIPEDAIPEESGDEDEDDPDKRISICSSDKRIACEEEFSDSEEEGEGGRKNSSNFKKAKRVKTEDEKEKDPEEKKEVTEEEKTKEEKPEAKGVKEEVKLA
Chain of Histone deacetylase 3/Nuclear receptor corepressor 2 (HDAC3/NCoR2) (O15379 whole entry, the tested form may be a part): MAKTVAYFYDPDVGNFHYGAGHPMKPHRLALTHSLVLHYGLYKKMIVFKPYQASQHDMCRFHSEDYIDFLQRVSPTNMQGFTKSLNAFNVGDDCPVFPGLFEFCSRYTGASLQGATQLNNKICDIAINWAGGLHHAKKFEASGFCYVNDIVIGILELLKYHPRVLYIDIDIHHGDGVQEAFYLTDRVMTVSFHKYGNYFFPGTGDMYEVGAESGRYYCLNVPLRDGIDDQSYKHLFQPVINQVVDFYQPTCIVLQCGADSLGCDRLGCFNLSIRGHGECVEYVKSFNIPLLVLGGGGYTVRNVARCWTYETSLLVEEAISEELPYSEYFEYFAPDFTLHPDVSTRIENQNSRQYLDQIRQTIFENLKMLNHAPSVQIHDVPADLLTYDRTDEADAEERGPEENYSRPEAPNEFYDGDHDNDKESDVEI
Chain of Histone deacetylase 3/Nuclear receptor corepressor 2 (HDAC3/NCoR2) (Q9Y618 whole entry, further chain, the tested form may be a part): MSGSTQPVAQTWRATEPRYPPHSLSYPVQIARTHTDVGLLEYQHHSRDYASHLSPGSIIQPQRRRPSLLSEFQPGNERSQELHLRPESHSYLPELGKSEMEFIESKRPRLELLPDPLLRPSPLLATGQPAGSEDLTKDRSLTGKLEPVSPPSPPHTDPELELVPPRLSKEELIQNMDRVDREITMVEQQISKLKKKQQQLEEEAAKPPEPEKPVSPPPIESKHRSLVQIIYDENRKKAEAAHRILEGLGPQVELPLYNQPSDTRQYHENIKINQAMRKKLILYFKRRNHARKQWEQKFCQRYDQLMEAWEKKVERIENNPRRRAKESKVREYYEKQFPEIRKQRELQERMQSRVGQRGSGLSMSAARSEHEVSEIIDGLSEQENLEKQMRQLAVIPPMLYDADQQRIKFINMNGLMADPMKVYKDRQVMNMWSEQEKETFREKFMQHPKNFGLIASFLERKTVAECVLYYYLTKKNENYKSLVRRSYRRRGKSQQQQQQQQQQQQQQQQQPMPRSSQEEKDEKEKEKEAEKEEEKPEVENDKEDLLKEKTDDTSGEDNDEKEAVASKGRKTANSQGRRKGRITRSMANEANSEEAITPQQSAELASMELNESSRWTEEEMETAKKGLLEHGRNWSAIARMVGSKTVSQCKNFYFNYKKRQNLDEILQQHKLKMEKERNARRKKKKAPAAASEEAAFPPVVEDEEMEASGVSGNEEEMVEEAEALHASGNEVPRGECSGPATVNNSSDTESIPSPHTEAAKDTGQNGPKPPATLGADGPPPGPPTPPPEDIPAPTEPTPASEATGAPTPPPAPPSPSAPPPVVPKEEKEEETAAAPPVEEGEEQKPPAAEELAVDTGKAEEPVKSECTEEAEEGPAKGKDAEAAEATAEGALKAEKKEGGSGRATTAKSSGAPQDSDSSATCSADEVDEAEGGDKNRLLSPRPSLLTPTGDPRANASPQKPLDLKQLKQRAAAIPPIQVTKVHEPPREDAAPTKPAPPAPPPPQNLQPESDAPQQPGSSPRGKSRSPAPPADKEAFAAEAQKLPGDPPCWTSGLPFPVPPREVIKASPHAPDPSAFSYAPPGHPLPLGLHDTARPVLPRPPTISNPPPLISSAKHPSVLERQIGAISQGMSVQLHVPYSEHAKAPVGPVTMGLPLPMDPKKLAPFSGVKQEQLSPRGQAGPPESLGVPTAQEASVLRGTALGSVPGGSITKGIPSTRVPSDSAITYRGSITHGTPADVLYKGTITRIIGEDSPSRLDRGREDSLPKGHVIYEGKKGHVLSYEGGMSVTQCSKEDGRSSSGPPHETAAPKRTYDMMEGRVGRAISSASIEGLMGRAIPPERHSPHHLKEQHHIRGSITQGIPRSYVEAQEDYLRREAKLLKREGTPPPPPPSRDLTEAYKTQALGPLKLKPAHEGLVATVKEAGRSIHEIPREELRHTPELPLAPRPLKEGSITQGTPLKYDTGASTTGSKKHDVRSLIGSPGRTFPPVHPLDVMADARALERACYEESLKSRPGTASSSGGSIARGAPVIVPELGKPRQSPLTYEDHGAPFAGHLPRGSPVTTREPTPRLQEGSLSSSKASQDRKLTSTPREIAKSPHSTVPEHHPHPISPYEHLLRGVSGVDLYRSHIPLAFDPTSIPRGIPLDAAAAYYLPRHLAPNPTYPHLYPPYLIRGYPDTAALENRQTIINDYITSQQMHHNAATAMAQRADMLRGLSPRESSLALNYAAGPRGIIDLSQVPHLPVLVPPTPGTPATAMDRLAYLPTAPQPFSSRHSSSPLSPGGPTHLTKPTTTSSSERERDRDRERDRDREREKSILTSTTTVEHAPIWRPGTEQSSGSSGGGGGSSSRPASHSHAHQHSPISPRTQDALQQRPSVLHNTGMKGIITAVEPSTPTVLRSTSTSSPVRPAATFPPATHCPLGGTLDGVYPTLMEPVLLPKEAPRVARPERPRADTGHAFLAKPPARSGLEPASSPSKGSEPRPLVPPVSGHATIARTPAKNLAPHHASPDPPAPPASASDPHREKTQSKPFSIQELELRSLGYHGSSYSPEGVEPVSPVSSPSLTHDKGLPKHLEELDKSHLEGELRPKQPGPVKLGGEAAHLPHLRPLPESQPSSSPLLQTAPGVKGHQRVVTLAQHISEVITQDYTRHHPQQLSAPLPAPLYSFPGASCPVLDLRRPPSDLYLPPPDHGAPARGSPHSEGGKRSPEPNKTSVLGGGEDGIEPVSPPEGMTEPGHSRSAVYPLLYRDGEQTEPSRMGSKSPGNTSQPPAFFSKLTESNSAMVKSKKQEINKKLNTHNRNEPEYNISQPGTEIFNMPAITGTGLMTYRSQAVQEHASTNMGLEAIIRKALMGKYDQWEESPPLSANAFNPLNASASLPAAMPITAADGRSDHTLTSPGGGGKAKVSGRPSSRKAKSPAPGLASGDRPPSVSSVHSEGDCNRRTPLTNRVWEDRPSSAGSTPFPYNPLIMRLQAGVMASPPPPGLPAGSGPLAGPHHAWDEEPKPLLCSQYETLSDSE
Chain of Histone deacetylase 4 (P56524 whole entry, the tested form may be a part): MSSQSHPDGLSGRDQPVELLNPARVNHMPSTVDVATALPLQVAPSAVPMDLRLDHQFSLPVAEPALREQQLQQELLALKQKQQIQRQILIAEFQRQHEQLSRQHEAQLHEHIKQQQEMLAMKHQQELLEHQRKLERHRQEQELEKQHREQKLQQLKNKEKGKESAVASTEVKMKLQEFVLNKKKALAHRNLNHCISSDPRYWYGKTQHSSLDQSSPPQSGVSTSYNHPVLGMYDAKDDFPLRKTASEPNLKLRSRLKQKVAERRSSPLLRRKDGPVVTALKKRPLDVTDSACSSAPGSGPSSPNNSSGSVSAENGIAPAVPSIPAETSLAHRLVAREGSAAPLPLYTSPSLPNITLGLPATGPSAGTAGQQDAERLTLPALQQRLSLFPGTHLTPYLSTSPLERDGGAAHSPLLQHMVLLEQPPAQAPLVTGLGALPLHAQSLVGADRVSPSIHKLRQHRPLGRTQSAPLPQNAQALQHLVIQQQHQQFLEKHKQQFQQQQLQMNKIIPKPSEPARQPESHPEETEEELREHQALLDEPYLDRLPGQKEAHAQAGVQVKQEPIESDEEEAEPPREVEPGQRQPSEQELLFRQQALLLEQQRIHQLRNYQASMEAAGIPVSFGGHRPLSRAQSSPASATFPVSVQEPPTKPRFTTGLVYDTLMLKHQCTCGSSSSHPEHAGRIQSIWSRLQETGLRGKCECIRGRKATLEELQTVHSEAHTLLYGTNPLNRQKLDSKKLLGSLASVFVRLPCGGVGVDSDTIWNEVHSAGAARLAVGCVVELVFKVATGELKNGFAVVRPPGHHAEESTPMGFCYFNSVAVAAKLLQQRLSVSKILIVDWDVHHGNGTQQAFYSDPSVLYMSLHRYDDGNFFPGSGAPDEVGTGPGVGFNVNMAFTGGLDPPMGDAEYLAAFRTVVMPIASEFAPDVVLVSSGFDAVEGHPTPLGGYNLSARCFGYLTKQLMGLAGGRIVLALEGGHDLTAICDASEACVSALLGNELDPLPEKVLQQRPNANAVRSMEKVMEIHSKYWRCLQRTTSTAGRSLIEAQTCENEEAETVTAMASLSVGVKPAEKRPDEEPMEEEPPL

Structure (SMILES) | IC50 [1] | IC50 [2] | IC50 [3] | other results
Cc1cc(C)cc(C(=O)N(CC(=O)NC(C)(C)C)Cc2ccc(C(=O)NO)cc2F)c1 | 573 nM | 24 nM | – | –
CN(C)c1ccc(C(=O)N(CC(=O)NCc2ccccc2)Cc2ccc(C(=O)NO)cc2)cc1 | 5 nM | 11 nM | – | –
CN(C)c1ccc(C(=O)N(CC(=O)NC2CCCCC2)Cc2ccc(C(=O)NO)cc2F)cc1 | 66 nM | 16 nM | – | –
Cc1ccccc1C(=O)N(CC(=O)NC(C)(C)C)Cc1ccc(C(=O)NO)cc1F | 1750 nM | 27 nM | – | –
COc1ccccc1C(=O)N(CC(=O)NC1CCCCC1)Cc1ccc(C(=O)NO)cc1F | 1500 nM | 20 nM | > 25 µM | –
Cc1cc(C)cc(C(=O)N(CC(=O)NCc2ccccc2)Cc2ccc(C(=O)NO)cc2F)c1 | 77 nM | 13 nM | 2.75 µM | IC50 [4]: 9.15 µM; IC50 [5]: 6.23 µM
Cc1ccccc1C(=O)N(CC(=O)NC(C)(C)C)Cc1ccc(C(=O)NO)cc1 | – | – | – | IC50 ([1]; sf9): 2410 nM; IC50 ([2]; sf9): 51 nM
COc1ccccc1C(=O)N(CC(=O)NC(C)(C)C)Cc1ccc(C(=O)NO)cc1 | – | – | – | IC50 ([1]; sf9): 3110 nM; IC50 ([2]; sf9): 38 nM
CC(C)(C)NC(=O)CN(Cc1ccc(C(=O)NO)cc1F)C(=O)c1ccccc1Cl | 3470 nM | 21 nM | – | –
O=C(CN(Cc1ccc(C(=O)NO)cc1F)C(=O)c1ccccc1F)NC1CCCCC1 | – | 18 nM | – | –
Cc1cc(C)cc(C(=O)N(CC(=O)NC2CCCCC2)Cc2ccc(C(=O)NO)cc2F)c1 | – | 20 nM | – | –
O=C(NO)c1ccc(CC(=O)N(CCO)c2ccccc2)cc1 | – | – | 13.9 µM | IC50 [4]: 11.3 µM; IC50 [5]: 16.1 µM
Cc1ccccc1C(=O)N(CC(=O)NC1CCCCC1)Cc1ccc(C(=O)NO)cc1F | 938 nM | 18 nM | – | –
CC(C)(C)NC(=O)CN(Cc1ccc(C(=O)NO)cc1F)C(=O)c1ccccc1C(F)(F)F | 2330 nM | 27 nM | > 25 µM | IC50 [5]: > 25 µM
O=C(CN(Cc1ccc(C(=O)NO)cc1F)C(=O)c1ccccc1C(F)(F)F)NC1CCCCC1 | 1450 nM | – | – | IC50 [5]: > 25 µM
CC(C)(C)NC(=O)CN(Cc1ccc(C(=O)NO)cc1F)C(=O)c1ccccc1F | 1180 nM | 26 nM | – | –
CC(C)c1ccccc1C(=O)N(CC(=O)NC(C)(C)C)Cc1ccc(C(=O)NO)cc1F | 8010 nM | – | > 25 µM | IC50 [6]: 4480 nM; IC50 [7]: 8.35 µM; IC50 [8]: > 10 µM; Activity [9]: Active; inhibition [10]: Active; IC50 [5]: > 25 µM
CN(C)c1ccc(C(=O)N(CC(=O)NC(C)(C)C)Cc2ccc(C(=O)NO)cc2F)cc1 | 158 nM | 20 nM | – | –
Cc1cc(C)cc(C(=O)N(CC(=O)NC2CCCCC2)Cc2ccc(C(=O)NO)cc2)c1 | 249 nM | 40 nM | – | –
CN(C)c1ccc(C(=O)N(CC(=O)NCc2ccccc2)Cc2ccc(C(=O)NO)cc2F)cc1 | 13 nM | – | 0.375 µM | IC50 [6]: 14 nM; IC50 ([6]; record 2): 14 nM; IC50 [7]: 0.021 µM; Activity [11]: Active; Activity [12]: Active; IC50 [4]: 0.218 µM; inhibition [13]: Dde; inhibition [14]: Active; Activity [9]: Active; inhibition [15]: Dde; IC50 [5]: 0.285 µM
COc1ccccc1C(=O)N(CC(=O)NC(C)(C)C)Cc1ccc(C(=O)NO)cc1F | 1750 nM | 17 nM | > 25 µM | –
